Experimental findings from ChEMBL document CHEMBL1153939, “Novel antagonists of serotonin-4 receptors: synthesis and biological evaluation of pyrrolothienopyrazines” (Bioorg Med Chem, 2009) are described below.

Bounds are passed on as bounds.

Test [1] addresses 5-hydroxytryptamine receptor 4 (Cavia porcellus) (UniProt O70528). Put plainly: Displacement of [3H]GR-113808 from 5HT4 receptor in guinea pig striatum membrane at 10 nM. In kind it is cell membranes. The method, boiled down:
(§1)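 Guinea pig membranes (15 µg protein/mL) incubated 30 min at 37 °C with 0.6 nM [3H]GR113808 in 50 mM HEPES, pH 7.4, with fixed test concentrations. Nonspecific binding defined with 10 µM serotonin.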
(In general: In a radioligand displacement assay an active substance lowers the binding of a labelled ligand.)

The target of test [2] is 5-hydroxytryptamine receptor 4 (Cavia porcellus, UniProt O70528). Put plainly: Displacement of [3H]GR-113808 from 5HT4 receptor in guinea pig striatum membrane. It is filed as cell membranes. The method, boiled down:
as §1

The target of test [3] is 5-hydroxytryptamine receptor 4 (Cavia porcellus) (UniProt O70528). Put plainly: Displacement of [3H]GR-113808 from 5HT4 receptor in guinea pig striatum membrane at 1 uM. It is filed as cell membranes. The method, boiled down: as §1
5-hydroxytryptamine receptor 4 (Cavia porcellus), sequence (O70528 whole entry): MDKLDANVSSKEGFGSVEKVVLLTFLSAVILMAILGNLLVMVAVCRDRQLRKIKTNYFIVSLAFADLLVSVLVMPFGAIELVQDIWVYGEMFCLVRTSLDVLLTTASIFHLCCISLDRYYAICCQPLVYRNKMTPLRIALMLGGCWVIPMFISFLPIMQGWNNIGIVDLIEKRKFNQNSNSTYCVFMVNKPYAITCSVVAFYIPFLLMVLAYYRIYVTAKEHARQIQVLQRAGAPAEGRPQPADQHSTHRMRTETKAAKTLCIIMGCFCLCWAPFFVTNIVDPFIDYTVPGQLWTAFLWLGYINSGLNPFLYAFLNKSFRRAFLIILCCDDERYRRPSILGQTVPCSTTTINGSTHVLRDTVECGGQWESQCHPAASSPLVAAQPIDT
Test [4] has as its target 5-hydroxytryptamine receptor 4 (Homo sapiens, UniProt Q13639). Description: Binding affinity at 5HT4 receptor.
In test [5] the target is T1, 5-hydroxytryptamine receptor 3A (Homo sapiens, UniProt P46098).
T1 sequence (P46098 whole entry): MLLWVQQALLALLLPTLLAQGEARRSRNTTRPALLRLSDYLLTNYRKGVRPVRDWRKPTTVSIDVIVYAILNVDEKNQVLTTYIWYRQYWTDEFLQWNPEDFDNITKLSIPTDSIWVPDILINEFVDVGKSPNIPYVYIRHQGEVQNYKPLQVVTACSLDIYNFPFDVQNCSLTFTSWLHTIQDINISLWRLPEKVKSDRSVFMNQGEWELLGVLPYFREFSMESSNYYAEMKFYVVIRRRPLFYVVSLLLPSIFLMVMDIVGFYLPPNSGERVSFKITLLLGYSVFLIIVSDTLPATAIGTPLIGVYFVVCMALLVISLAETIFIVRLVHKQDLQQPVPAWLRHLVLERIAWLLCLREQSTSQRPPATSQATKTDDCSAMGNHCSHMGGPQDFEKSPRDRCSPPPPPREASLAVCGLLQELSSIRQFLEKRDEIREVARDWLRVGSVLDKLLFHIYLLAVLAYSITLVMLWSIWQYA
Put plainly: Binding affinity at 5HT3 receptor.

5-hydroxytryptamine receptor 4 (Homo sapiens, UniProt Q13639), sequence (Q13639 whole entry): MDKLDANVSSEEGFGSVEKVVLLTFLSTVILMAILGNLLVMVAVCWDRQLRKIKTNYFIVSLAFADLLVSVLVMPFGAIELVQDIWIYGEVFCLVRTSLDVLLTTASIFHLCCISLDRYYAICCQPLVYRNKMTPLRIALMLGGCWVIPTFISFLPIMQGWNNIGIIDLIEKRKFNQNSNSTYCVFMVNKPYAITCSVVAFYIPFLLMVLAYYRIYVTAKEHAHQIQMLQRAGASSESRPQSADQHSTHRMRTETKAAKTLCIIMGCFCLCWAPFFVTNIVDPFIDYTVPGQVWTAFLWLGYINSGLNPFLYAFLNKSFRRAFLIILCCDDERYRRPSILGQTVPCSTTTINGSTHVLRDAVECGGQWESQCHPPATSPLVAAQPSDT
5-hydroxytryptamine receptor 4 (Cavia porcellus, UniProt O70528), sequence (O70528 whole entry): as the sequence (O70528 whole entry) above

A word on the inhibition: it is the drop in the measured response relative to a control, in per cent. As usually defined, the Ki is a dissociation constant, usually derived from enzyme kinetics or from competition with a known ligand. Low readings indicate higher affinity, high ones lower affinity. With `CCCCN1CCC(COc2nc3sccc3n3cccc23)CC1`, the inhibition in test [1] is 56%; in test [3], 100%. In test [2], this compound gave an inhibition constant Ki of 20.9 nM.
Regarding `c1ccc(CN2CCN(CCOc3nc4ccsc4n4cccc34)CC2)cc1`, the inhibition in test [1] came out at 0%; in test [3], 13%.
For `CCCN1CCCCC1CCOc1nc2ccsc2n2cccc12` (configuration not stated), in that order: 0% and 72%.
For `CCN1CCC(COc2nc3sccc3n3cccc23)CC1` the same measures were 0% and 92%.
As to `CN(CCOc1nc2ccsc2n2cccc12)Cc1ccccc1`, the values for the inhibition in test [1] and in test [3] were 2% and 20%, respectively.
For `Cc1csc2nc(OCC3CCN(Cc4ccccc4)CC3)c3cccn3c12`, in that order: 11% and 100%.
Take `c1cc2c(OCCCN3CCCCC3)nc3ccsc3n2c1`: the inhibition in test [1] stood at 30%; in test [3] it was 100%. The compound also gave a Ki in test [2] of 52.5 nM.
As for `CN1CCC(COc2nc3sccc3n3cccc23)CC1`, the results for the inhibition in test [1] and in test [3] were 20% and 100%, respectively. This compound also showed a Ki in test [2] of 38 nM.
For `C=CCN1CCC(COc2nc3scc(C)c3n3cccc23)CC1` the same measures were 26%, 100% and 8.51 nM.
For `c1cc2c(OCCC3CCCCN3)nc3ccsc3n2c1` (configuration not stated), in that order: 5%, 90% and 617 nM.
For `c1cc2c(OCCN3CCNCC3)nc3ccsc3n2c1`, the inhibition in test [1] is 0%; in test [3], 38%.
`CN1[C@@H]2CC[C@H]1C[C@@H](OC(=O)c1c[nH]c3ccccc13)C2` [TROPISETRON] gave a Ki in test [4] of 200 nM.
For `c1cc2c(OCCCN3CCNCC3)nc3ccsc3n2c1`, the inhibition turned out to be 14% in test [1] and 75% in test [3].
On to `c1cc2c(OCCN3CCCCC3)nc3ccsc3n2c1`, for which the results for the inhibition in test [1] and in test [3] were 5% and 73%, respectively. In addition, the Ki in test [2] is 417 nM.
For `C=CCN1CCC(COc2nc3sccc3n3cccc23)CC1`, in that order: 49%, 99% and 29.5 nM.
As to `CCCCN1CCN(CCOc2nc3ccsc3n3cccc23)CC1`, the inhibition in test [1] worked out at 12%; in test [3], 66%.
For `c1cc2c(OCC3CCNCC3)nc3ccsc3n2c1`, in that order: 8% and 74%.
For `NCCOc1nc2ccsc2n2cccc12` the same measures were 0% and 0%.
For `c1cc2c(OCC3CCCCN3)nc3ccsc3n2c1` (configuration not stated) the same measures were 18% and 90%.
In test [5], `CCCCN1CCC(CNC(=O)c2c3n(c4ccccc24)CCCO3)CC1` [PIBOSEROD] gave an inhibition constant Ki of more than 1000 nM.
On to `C=CCCN1CCC(COc2nc3scc(C)c3n3cccc23)CC1`, for which the inhibition in test [1] was found to be 28%; in test [3], 100%. In addition, in test [2], the affinity, expressed as Ki, was 11.2 nM.
For `CCCN1CCC(COc2nc3sccc3n3cccc23)CC1` the same measures were 54%, 100% and 11.7 nM.
As for `CCCCCN1CCC(COc2nc3sccc3n3cccc23)CC1`, the inhibition came out at 13% in test [1] and 100% in test [3]. The compound also had a Ki in test [2] of 49 nM.
With `c1cc2c(OC3CN4CCC3CC4)nc3ccsc3n2c1` (configuration not stated), the inhibition in test [1] was 11%; in test [3], 53%.
With `CC(C)N1CCC(COc2nc3ccsc3n3cccc23)CC1`, the results for the inhibition in test [1] and in test [3] were 38% and 100%, respectively. The compound also had a Ki in test [2] of 18.2 nM.
For the compound `CCC(C)N1CCC(COc2nc3ccsc3n3cccc23)CC1` (configuration not stated), the inhibition is 2% in test [1] and 56% in test [3].
For `CCCCN1CCC(Oc2nc3ccsc3n3cccc23)CC1` the same measures were 1% and 50%.
Take `CN1CCC(COc2nc3ccsc3n3cccc23)CC1`: the inhibition was 0% in test [1] and 100% in test [3]. This compound also showed a Ki in test [2] of 58.9 nM.
For the compound `C=CCN1CCC(COc2nc3ccsc3n3cccc23)CC1`, the inhibition came to 32% in test [1] and 95% in test [3]. For the same compound, in test [2], the affinity, expressed as Ki, was 8.71 nM.
Regarding `CCCN1CCC(COc2nc3ccsc3n3cccc23)CC1`, the inhibition in test [1] amounted to 97%; in test [3] it was 100%. In test [2], the Ki is 16.2 nM.
In the case of `c1cc2c(OC3CCNCC3)nc3ccsc3n2c1`, the inhibition in test [1] came out at 0%; in test [3], 26%.
As to `CCN1CCC(COc2nc3scc(C)c3n3cccc23)CC1`, the inhibition in test [1] amounted to 30%; in test [3], 100%. Moreover, the Ki in test [2] was 9.55 nM.
Take `CCCCCN1CCC(COc2nc3ccsc3n3cccc23)CC1`: the values for the inhibition in test [1] and in test [3] were 55% and 99%, respectively. The Ki in test [2] is 25.7 nM.
In the case of `CCCCN1CCC(COc2nc3scc(C)c3n3cccc23)CC1`, the values for the inhibition in test [1] and in test [3] were 75% and 100%, respectively. Moreover, the Ki in test [2] is 5.37 nM.
For `C=CCCN1CCC(COc2nc3ccsc3n3cccc23)CC1`, in that order: 23%, 100% and 37.2 nM.
For `c1cc2c(OCCCCN3CCCCC3)nc3ccsc3n2c1`, in that order: 16%, 100% and 57.5 nM.
In the case of `CNCCOc1nc2ccsc2n2cccc12`, the inhibition in test [1] worked out at 9%; in test [3] it was 7%.
For the compound `CCCN1CCN(CCOc2nc3ccsc3n3cccc23)CC1`, the inhibition in test [1] stood at 0%; in test [3] it was 72%.
For the compound `CCN(CC)CCCCOc1nc2ccsc2n2cccc12`, the inhibition in test [1] stood at 34%; in test [3] it was 100%. Moreover, the affinity in test [2] corresponds to a Ki of 16.2 nM.
For `Cc1csc2nc(OCC3CCN(C(C)C)CC3)c3cccn3c12`, in that order: 30%, 100% and 6.46 nM.
Regarding `Cc1csc2nc(OCCCN3CCCCC3)c3cccn3c12`, the inhibition in test [1] came to 26%; in test [3], 100%. In test [2], this compound had an inhibition constant (Ki) of 12.9 nM.
`Cc1csc2nc(OCC3CCN(C)CC3)c3cccn3c12`: the inhibition in test [1] was 13%; in test [3] it was 100%.
For `CCCN1CCC(Oc2nc3ccsc3n3cccc23)CC1` the same measures were 10% and 67%.
For the compound `c1cc2c(OCCN3CCOCC3)nc3ccsc3n2c1`, the inhibition in test [1] was found to be 12%; in test [3] it was 18%.
For `CCCN1CCCC(COc2nc3ccsc3n3cccc23)C1` (configuration not stated) the same measures were 0% and 91%.
For `CCC(C)N1CCC(COc2nc3scc(C)c3n3cccc23)CC1` (configuration not stated) the same measures were 18% and 100%.
Regarding `CCN(CC)CCOC(=O)c1cc(Cl)c(N)cc1OC`, the Ki in test [5] was 126 nM.
With `c1cc2c(OCCN3CCCC3)nc3ccsc3n2c1`, the inhibition stood at 7% in test [1] and 60% in test [3].
For the compound `c1ccc(CN2CCC(COc3nc4ccsc4n4cccc34)CC2)cc1`, the inhibition in test [1] turned out to be 0%; in test [3], 100%. The compound further showed a Ki in test [2] of 63.1 nM.
Consider `c1cc2c(OCCCN3CCCC3)nc3ccsc3n2c1`, for which the inhibition turned out to be 15% in test [1] and 100% in test [3]. Affinity in test [2] was put at a Ki of 74.1 nM.
Turning to `CCCCCNC(=N)N/N=C/c1c[nH]c2ccc(OC)cc12` [TEGASEROD], the Ki in test [5] is more than 10000 nM; in test [4] it was 3.98 nM.
For `CCCCN1CCC(COC(=O)c2cc(Cl)c(N)c3c2OCCO3)CC1`, in that order: 158 nM and 0.0158 nM.
Consider `CCCCN1CCCC(COc2nc3ccsc3n3cccc23)C1` (configuration not stated), for which the inhibition was determined as 0% in test [1] and 82% in test [3].
With `CCCCCN1CCC(COc2nc3scc(C)c3n3cccc23)CC1`, the inhibition in test [1] turned out to be 20%; in test [3] it was 100%.
For the compound `COc1cc(N)c(Cl)cc1C(=O)OCCCN1CCCCC1`, the figures for the Ki in test [5] and in test [4] were 2000 nM and 31.6 nM, respectively.
For the compound `COCCCN1CCC(NC(=O)c2cc(Cl)c(N)c3c2OCC3)CC1` [PRUCALOPRIDE], in test [5], the Ki is 3980 nM.
